Source: publication PMC9624268 (Translational Vision Science & Technology, 2022)
Like-named read-outs stand apart in the source and are kept apart here. One block for each compound: values may come before it.

What was measured:
[1] = GLP toxicology study, ophthalmic findings in rats; format: in vivo, rat; settings: oral administration, 1 month, 3 months, 6 months
[2] = format: in vivo, rabbit
rodent factor D = settings: stated in discussion, no reference given; cited from earlier work
[3] = format: in vivo, rabbit; remark: listed apart in the source
[4] = GLP toxicology study, ophthalmic findings and ERG in dogs; format: in vivo, dog
[5] = test system: choroidal neovascularization; settings: mice, cited from earlier work
[6] = pigmented rats, single oral dose 10 mg/kg; cited from earlier work
[7] = format: in vivo, rat; settings: albino rats, single oral dose 20 mg/kg, whole-body autoradiography
Method in brief: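 Male albino Wistar Han rats (n = 3) got a single oral dose of 20 mg/kg [14C]-labelled test compound. It was suspended on the day of dosing in PEG 400:saline:DMSO 60:36.3:3.7 (v:v:v). Carcasses were frozen in hexane/dry ice, stored at or below −20°C, and cut into ~40 μm sagittal sections. Imaging was at 50 μm resolution. Radioactivity was quantified by image densitometry as μg equivalents/g.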

[8] = format: in vivo, rat; settings: single oral dose 20 mg/kg
Method in brief: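 Male pigmented Long–Evans rats (n = 10) got a single oral dose of 20 mg/kg [14C]-labelled test compound in PEG 400:saline:DMSO 60:36.3:3.7 (v:v:v), prepared on the day of dosing. Frozen carcasses were cut into ~40 μm sagittal sections and imaged at 50 μm resolution. Densitometry gave μg equivalents/g, and tissue t1/2 came from noncompartmental analysis.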

AUClast ([2]; DB rabbit, single oral dose 15 mg/kg, choroid/BrM/RPE, mean): 37,400 h·ng/g | AUClast ([2]; DB rabbit, single oral dose 15 mg/kg, neural retina, mean): 998 ng·h/g | MRTlast ([2]; DB rabbit, single oral dose 15 mg/kg, neural retina, mean, 15 mg/kg): 7.83 h | dose-exposure relationship, plasma and neural retina ([2]; DB rabbits, 7.5, 15 and 50 mg/kg/dose twice daily for 15 days (data not shown)): approximate dose linearity | time through which exposure was detected in plasma after the last dose ([2]; DB rabbits, 7.5, 15 and 50 mg/kg/dose twice daily for 15 days, plasma): 24 h | dose-exposure relationship, choroid/BrM/RPE ([2]; DB rabbits, between 15 and 50 mg/kg/dose twice daily for 15 days (data not shown)): less-than-dose proportionality | Cmax ([2]; Dutch Belted, rabbit, choroid/BrM/RPE, po, 15 mg/kg, DB rabbit, single oral dose 15 mg/kg, mean): 917 ng/g | MRT last ([2]; Dutch Belted, rabbit, choroid/BrM/RPE, po, 15 mg/kg, MRTlast, DB rabbit, single oral dose 15 mg/kg, mean): 49.7 h | Cmax ([2]; Dutch Belted, rabbit, neural retina, po, 15 mg/kg, DB rabbit, single oral dose 15 mg/kg, mean): 145 ng/g | AUClast ([3]; NZW rabbit, single oral dose 15 mg/kg, choroid/BrM/RPE, mean): 1010 ng·h/g | AUClast ([3]; NZW rabbit, single oral dose 15 mg/kg, neural retina, mean): 665 ng·h/g | MRT last ([3]; New Zealand White, rabbit, choroid/BrM/RPE, po, 15 mg/kg): 5.87 h | Cmax ([3]; New Zealand White, rabbit, choroid/BrM/RPE, po, 15 mg/kg, NZW rabbit, single oral dose 15 mg/kg, mean): 172 ng/g | MRT last ([3]; New Zealand White, rabbit, neural retina, po, 15 mg/kg): 1.49 h | Cmax ([3]; New Zealand White, rabbit, neural retina, po, 15 mg/kg, NZW rabbit, single oral dose 15 mg/kg, mean): 200 ng/g | MRT last ([3]; New Zealand White, rabbit, plasma, po, 15 mg/kg): 4.01 h | AUC(0-t) ([3]; New Zealand White, rabbit, plasma, po, 15 mg/kg, AUClast, NZW rabbit, single oral dose 15 mg/kg, mean): 1430 ng·h/mL | Cmax ([3]; New Zealand White, rabbit, plasma, po, 15 mg/kg, NZW rabbit, single oral dose 15 mg/kg, mean): 310 ng/mL
Compound: CC(=O)c1nn(CC(=O)N2C[C@H](F)C[C@H]2C(=O)Nc2cccc(Br)n2)c2ccc(-c3cnc(C)nc3)cc12 [Danicopan]
clinical or histopathological ophthalmic findings [1]: no clinical or histopathological ophthalmic findings | inhibitory effect on rodent factor D (rodent factor D): lack of an inhibitory effect | clinical or histopathological ophthalmic findings ([4]; oral administration, 14 days, 3 months, 9 months, GLP): no clinical or histopathological ophthalmic findings | electroretinography (ERG) abnormalities ([4]; week 38, compared to pretreatment ERG): no abnormalities were detected

Compound: Cc1ccc(Nc2nccc(N(C)c3ccc4c(C)n(C)nc4c3)n2)cc1S(N)(=O)=O [Pazopanib]
plasma levels ([5]; 3 days after a single loading dose 10 mg/kg): undetectable | choroidal neovascularization lesion size ([5]; single loading dose 10 mg/kg, up to 2 weeks after choroidal neovascularization induction): significantly reduced | time detected in melanin-containing tissues including the uveal tract [6]: up to 35 days

radioactivity in most tissues at 24 hours postdose [7]: nonquantifiable | time postdose at which radioactivity remained quantifiable in uveal tract ([8]; pigmented rats, uveal tract (28 days)): 672 h | radioactivity in most tissues at 24 hours postdose ([8]; pigmented rats, whole-body autoradiography): nonquantifiable | radioactivity in plasma and whole blood ([8]; after 8 hours postdose): undetectable
Compound: [^14C]-danicopan
